The results in this text go back to ChEMBL document CHEMBL1955761, “Privileged scaffolds or promiscuous binders: a comparative study on rhodanines and related heterocycles in medicinal chemistry” (J Med Chem, 2012).

The source made the active and inactive calls.

One assay deals with Dengue virus. Kind of assay: Inhibition of Dengue virus NS2B-NS3 protease using Abz-NleKRRS-3-(NO2)Y as substrate at 50 uM preincubated for 15 mins measured every sec for 15 mins by fluorimetric analysis.
The target of the next assay is Prothrombin (Bos taurus) (UniProt P00735). Description: Inhibition of bovine plasma thrombin using Boc-Val-Pro-Arg-AMC as substrate at 25 uM preincubated for 15 mins measured after 10 mins by fluorimetric assay. A digest of the protocol: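 Purchased bovine plasma thrombin at 10 nM final, preincubated 15 min with 25 μM inhibitor; reaction started with 50 μM substrate. Buffer 50 mM Tris-HCl pH 7.5, 150 mM NaCl, 0.05% Tween 20. Triplicate, averaged.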

The test system of assay [1] is Escherichia coli. Description: Inhibition of Escherichia coli MurA using PEP as substrate assessed as inorganic phosphate release at 25 uM preincubated for 10 mins measured after 60 mins […].
In assay [2] the test system is Escherichia coli. Kind of assay: Inhibition of Escherichia coli MetAP at 10 uM after 15 mins by fluorescence analysis.

As for `O=C1NC(=O)/C(=C/c2ccc3ccccc3c2)N1`, the inhibition is 36% in the assay on Dengue virus and 46% in the assay on Escherichia coli [2]. Further, the inhibition entry at Prothrombin (Bos taurus) and in the assay with Escherichia coli [1] was “inactive” throughout.

On to `O=C1NC(=S)N[C@@H]1Cc1ccccc1`, for which the inhibition with Dengue virus turned out to be 14%; at Prothrombin (Bos taurus) it was 12%; in the assay on Escherichia coli [1], 11%. In the assay on Escherichia coli [2], the inhibition result was “inactive”.

For the molecule `CC(=O)n1cc(/C=C2\SC(=S)NC2=O)c2ccccc21`, the inhibition stood at 46% with Dengue virus, 31% at Prothrombin (Bos taurus) and 18% in the assay with Escherichia coli [1]. In addition, the inhibition entry with Escherichia coli [2] was “inactive”.

As for `COc1ccccc1/C=C1\SC(=S)NC1=O`, the inhibition in the assay on Dengue virus is 33%; against Prothrombin (Bos taurus), 11%; in the assay with Escherichia coli [1], 10%. Also, the inhibition entry in the assay on Escherichia coli [2] is “inactive”.

For `O=C1NC(=O)/C(=C/c2ccc(Br)s2)S1`, the inhibition result in the assay with Dengue virus was “inactive”. The inhibition was determined as 19% against Prothrombin (Bos taurus), 62% with Escherichia coli [1] and 12% in the assay with Escherichia coli [2].

On to `CCCC/C=C1\NC(=S)NC1=O`, for which the inhibition in the assay on Dengue virus came to 25%; on Prothrombin (Bos taurus) it was 14%; with Escherichia coli [1] it was 11%; in the assay with Escherichia coli [2], 66%.

`O=C1CSC(=S)N1`: the inhibition in the assay on Dengue virus turned out to be 14%. In addition, the inhibition result at Prothrombin (Bos taurus), in the assay with Escherichia coli [1] and with Escherichia coli [2] was “inactive” throughout.

For `O=C1NC(=S)N[C@H]1Cc1ccc(O)cc1`, the inhibition entry in the assay on Dengue virus, at Prothrombin (Bos taurus), in the assay on Escherichia coli [1] and with Escherichia coli [2] was “inactive” in each case.

In the case of `O=C1NC(=S)N/C1=C\c1ccc(O)c(O)c1`, the inhibition with Dengue virus was 36%; against Prothrombin (Bos taurus), 23%; with Escherichia coli [1] it was 46%; in the assay with Escherichia coli [2], 86%.

On to `O=C1NC(=S)S/C1=C\c1ccc(O)c(O)c1`, for which the inhibition was found to be 50% in the assay with Dengue virus, 35% at Prothrombin (Bos taurus), 89% in the assay with Escherichia coli [1] and 65% with Escherichia coli [2].

As for `O=C1NC(=S)S/C1=C\C=C\c1ccco1`, the inhibition worked out at 26% with Dengue virus, 28% against Prothrombin (Bos taurus), 94% in the assay on Escherichia coli [1] and 14% with Escherichia coli [2].

In the case of `CCCCC/C=C1\NC(=S)NC1=O`, the inhibition with Dengue virus worked out at 18%; at Prothrombin (Bos taurus), 16%; in the assay on Escherichia coli [1] it was 17%; with Escherichia coli [2], 27%.

As for `COc1ccc(/C=C2\SC(=S)NC2=O)cc1OC`, the figures for the inhibition in the assay with Dengue virus and on Prothrombin (Bos taurus) were 50% and 29%, respectively. Moreover, the inhibition result in the assay with Escherichia coli [1] and in the assay on Escherichia coli [2] was “inactive” throughout.

For `COc1cc(/C=C2\SC(=S)NC2=O)ccc1O`, the inhibition in the assay on Dengue virus worked out at 42%; on Prothrombin (Bos taurus) it was 32%; in the assay with Escherichia coli [1], 66%; in the assay with Escherichia coli [2], 12%.

For the molecule `O=C1NC(=S)S/C1=C\c1c(F)c(F)c(F)c(F)c1F`, the results for the inhibition in the assay with Dengue virus and on Prothrombin (Bos taurus) were 27% and 25%, respectively. Besides, the inhibition result in the assay on Escherichia coli [1] and in the assay on Escherichia coli [2] was “inactive” throughout.

`O=C1NC(=O)/C(=C/c2sccc2Br)N1`: the inhibition turned out to be 13% in the assay with Dengue virus and 16% at Prothrombin (Bos taurus). Further, the inhibition entry in the assay with Escherichia coli [1] and in the assay with Escherichia coli [2] was “inactive” each time.

Take `O=C1NC(=S)N/C1=C\c1ccc(Br)s1`: the inhibition with Dengue virus was found to be 46%; against Prothrombin (Bos taurus) it was 17%; in the assay with Escherichia coli [1], 75%; with Escherichia coli [2], 10%.

With `Cn1cc(/C=C2\NC(=S)NC2=O)c2ccccc21`, the results for the inhibition with Dengue virus, on Prothrombin (Bos taurus) and with Escherichia coli [1] were 50%, 22% and 16%, respectively. For the same molecule, in the assay on Escherichia coli [2], the inhibition entry is “inactive”.

As for `C/C(=C1/SC(=S)NC1=O)c1ccc(F)cc1`, the inhibition result with Dengue virus and in the assay on Escherichia coli [2] was “inactive” each time. In addition, the inhibition against Prothrombin (Bos taurus) stood at 20%; with Escherichia coli [1], 69%.

Consider `O=C1NC(=O)C(Cc2cccs2)N1` (stereo not given), for which the inhibition result in the assay with Dengue virus, on Prothrombin (Bos taurus), with Escherichia coli [1] and in the assay with Escherichia coli [2] was “inactive” in each case.

As for `O=C1NC(=S)S/C1=C\c1c[nH]c2ccccc12`, the inhibition came to 44% in the assay on Dengue virus and 26% against Prothrombin (Bos taurus). Also, the inhibition entry in the assay with Escherichia coli [1] and in the assay on Escherichia coli [2] was “inactive” throughout.

As to `O=C1NC(=O)/C(=C/c2c[nH]c3ccccc23)N1`, the inhibition was determined as 36% in the assay on Dengue virus and 15% against Prothrombin (Bos taurus). Also, the inhibition entry with Escherichia coli [1] and with Escherichia coli [2] was “inactive” in each case.

`COc1cccc(/C=C2\NC(=O)NC2=O)c1` had an inhibition in the assay on Dengue virus of 18%. Besides, the inhibition result on Prothrombin (Bos taurus), in the assay with Escherichia coli [1] and in the assay on Escherichia coli [2] was “inactive” throughout.

With `O=C1NC(=O)/C(=C/C2CCCCC2)S1`, the inhibition with Dengue virus is 25%. In addition, the inhibition entry on Prothrombin (Bos taurus), in the assay with Escherichia coli [1] and with Escherichia coli [2] was “inactive” each time.

Consider `COc1cccc(/C=C2\NC(=S)NC2=O)c1`, for which the inhibition in the assay with Dengue virus came out at 28%; at Prothrombin (Bos taurus) it was 15%; with Escherichia coli [1], 10%; in the assay on Escherichia coli [2] it was 18%.

In the case of `CC(=O)N1C(=S)NC(=O)[C@@H]1Cc1c[nH]c2ccccc12`, the inhibition entry in the assay on Dengue virus, on Prothrombin (Bos taurus), with Escherichia coli [1] and with Escherichia coli [2] was “inactive” in each case.

For `O=C1NC(=S)S/C1=C\c1ccc([N+](=O)[O-])cc1`, the inhibition with Dengue virus was found to be 46%; on Prothrombin (Bos taurus), 25%; in the assay on Escherichia coli [1], 65%; in the assay with Escherichia coli [2], 11%.

Take `O=C1NC(=O)/C(=C/c2ccco2)N1`: the figures for the inhibition in the assay on Dengue virus, against Prothrombin (Bos taurus) and in the assay with Escherichia coli [1] were 25%, 23% and 10%, respectively. In the assay with Escherichia coli [2], the inhibition result is “inactive”.

As for `O=C1NC(=O)/C(=C/c2ccc([N+](=O)[O-])cc2)S1`, the inhibition entry with Dengue virus, on Prothrombin (Bos taurus) and in the assay with Escherichia coli [1] was “inactive” throughout. This molecule came in with an inhibition with Escherichia coli [2] of 13%.

In the assay on Dengue virus, `CC(=O)n1cc(/C=C2\SC(=O)NC2=O)c2ccccc21` had an inhibition of 11%. Besides, the inhibition result at Prothrombin (Bos taurus), in the assay with Escherichia coli [1] and in the assay with Escherichia coli [2] was “inactive” throughout.

Turning to `O=C1NC(=S)N/C1=C\c1cccc(O)c1`, the inhibition came to 28% in the assay with Dengue virus, 12% on Prothrombin (Bos taurus), 21% in the assay with Escherichia coli [1] and 15% in the assay on Escherichia coli [2].

Regarding `O=C1NC(=S)S/C1=C\C1CCCCC1`, the inhibition in the assay with Dengue virus amounted to 22%; at Prothrombin (Bos taurus) it was 29%; with Escherichia coli [1] it was 13%; with Escherichia coli [2], 40%.

Consider `COc1ccc(/C=C/C=C2\NC(=S)NC2=O)cc1`, for which the inhibition with Dengue virus came to 13%; against Prothrombin (Bos taurus) it was 18%; in the assay on Escherichia coli [1] it was 48%; in the assay on Escherichia coli [2] it was 27%.

For the molecule `CC(=O)n1cc(/C=C2\NC(=S)NC2=O)c2ccccc21`, the inhibition worked out at 43% in the assay with Dengue virus, 11% against Prothrombin (Bos taurus), 13% in the assay with Escherichia coli [1] and 15% in the assay with Escherichia coli [2].

Consider `C/C(=C1/NC(=S)NC1=O)c1ccc(C2CCCCC2)cc1`, for which the inhibition in the assay on Dengue virus is 12%; with Escherichia coli [1], 13%; with Escherichia coli [2], 58%. On Prothrombin (Bos taurus), the inhibition result was “inactive”.

`C/C(=C1/SC(=S)NC1=O)c1ccccc1`: the inhibition worked out at 23% in the assay with Dengue virus, 19% at Prothrombin (Bos taurus) and 33% in the assay on Escherichia coli [1]. The inhibition entry in the assay on Escherichia coli [2] is “inactive”.

With `CCCC/C=C/C1SC(=S)NC1=O` (stereo not given), the inhibition was 18% with Dengue virus, 10% in the assay with Escherichia coli [1] and 17% with Escherichia coli [2]. Further, the inhibition entry at Prothrombin (Bos taurus) is “inactive”.

For the molecule `O=C1NC(=O)C(Cc2ccccc2)S1` (stereo not given), the inhibition entry with Dengue virus, on Prothrombin (Bos taurus), in the assay with Escherichia coli [1] and in the assay on Escherichia coli [2] was “inactive” in each case.

Take `O=C1NC(=S)S/C1=C\c1sccc1Cl`: the inhibition in the assay with Dengue virus worked out at 47%; on Prothrombin (Bos taurus), 28%; in the assay with Escherichia coli [1], 43%. Also, the inhibition entry with Escherichia coli [2] is “inactive”.

With `CCC/C=C/C1SC(=S)NC1=O` (stereo not given), the inhibition with Dengue virus came out at 23%; at Prothrombin (Bos taurus) it was 11%; in the assay on Escherichia coli [1], 88%. In addition, in the assay on Escherichia coli [2], the inhibition entry is “inactive”.

Consider `O=C1CSC(=O)N1`, for which the inhibition in the assay on Dengue virus came to 13%. Moreover, the inhibition entry at Prothrombin (Bos taurus), in the assay on Escherichia coli [1] and with Escherichia coli [2] was “inactive” in each case.

For the molecule `C/C(=C1/NC(=S)NC1=O)c1ccccc1`, the inhibition entry in the assay with Dengue virus is “inactive”. Besides, the figures for the inhibition against Prothrombin (Bos taurus), in the assay with Escherichia coli [1] and in the assay with Escherichia coli [2] were 21%, 24% and 14%, respectively.

Consider `O=C1NC(=O)/C(=C/c2ccco2)S1`, for which the figures for the inhibition in the assay with Dengue virus, against Prothrombin (Bos taurus) and with Escherichia coli [1] were 20%, 19% and 41%, respectively. The inhibition result in the assay on Escherichia coli [2] is “inactive”.

Take `CC(=O)N1C(=S)NC(=O)[C@H]1Cc1ccccc1`: the inhibition result with Dengue virus, at Prothrombin (Bos taurus) and with Escherichia coli [2] was “inactive” in each case. The inhibition in the assay on Escherichia coli [1] stood at 15%.

In the assay on Dengue virus, `NCCCC[C@@H]1NC(=S)NC1=O` showed an inhibition of 11%. The inhibition entry at Prothrombin (Bos taurus), with Escherichia coli [1] and in the assay with Escherichia coli [2] was “inactive” each time.
